Screens (PubChem BioAssay)
Sampled rows, rich in hits. Any-hit rate of the full collection: about 5.1%.
STAT3 inh = inhibitors of IL-6 induced STAT3 signaling; inhibition, % at 5.5 µM; U3A cells, IL-6 STAT3-luciferase reporter, luminescence; host cell line lacks STAT1; 0.89% of 190,000 active;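 active = inhibition above the mean inhibition across all screened compounds plus 3 SD, cut at about 44% in these data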;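 also: 0% = DMSO only wells and 100% = 100 µM nifuroxazide control wells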
NF-kB neuron act = raises NF-kB expression in human neuronal cells; NF-kB reporter expression; hits give high values; fold change at 12.5 µM; 1.6% of 190,000 active; in the data active = fold change above about 3.3
STAT1 activator = increases IFN-gamma driven STAT1 reporter signal. NIH 3T3 STAT1-luciferase reporter, luminescence; 100% = IFN-gamma alone, no compound. activation (% of control), % at 5.5 µM. 2.6% of 200,000 active;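 active = activation above the screen-wide mean activation plus 3 SD, cut at about 130% in these data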;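 also: raw ratio to IFN-gamma control signal so 100% means no change and 0% no light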
STAT3 activator = activators of IL-6 induced STAT3 signaling | 0.91% of 190,000 active | U3A cells, IL-6 STAT3-luciferase reporter, luminescence; 100% = signal with IL-6 EC80 alone | AID 871 | activation (% of control), % at 5.6 µM;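 active = activation above the screen-wide mean of compound activation plus 3 SD, cut at about 130% in these data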;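 also: 0% = background luminescence of wells with medium and substrate only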
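Test system: Human STAT1-deficient U3A cells with stable STAT3-luciferase reporter | Also added: Interleukin-6, 33 ng/mL | Timing: Compound pre-incubation 1 h before IL-6, then 6 h stimulation at 37 °C | Technique: Luciferase reporter luminescence | Read-out: Percent of IL-6-only median luminescence | Benchmarks: IL-6-only wells as 100% reference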
STAT1 inh = inhibitors of IFN-gamma induced STAT1 signaling; 0.35% of 200,000 active; NIH 3T3 STAT1-luciferase reporter, luminescence; inhibition, % at 5.5 µM;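 active = inhibition above a set limit, the mean inhibition across all tested compounds plus 3 SD, cut at about 34% in these data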;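 also: 0% = IFN-gamma with DMSO and 100% = IFN-gamma with 300 µM nifuroxazide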
APP 5'UTR act = APP 5'UTR luciferase reporter activation. AID 1276. 1% of 190,000 active. SH-SY5Y APP 5'UTR luciferase reporter, luminescence; zero percent = DMSO vehicle wells. activation, % at 2 µM;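 active = activation above a set limit, based on mean plus 3 SD of controls, cut at about 140% in these data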
The depositor's hits bear a star.

How did CCOc1cc(/C=C2/NC(=O)N(Cc3ccccc3F)C2=O)ccc1O do in these assays?
STAT3 inh: 18.2; NF-kB neuron act: 5.89*; STAT1 activator: 104.3; STAT3 activator: 86.5; STAT1 inh: -10.8; APP 5'UTR act: -25.1

How did Nc1nnnn1/N=C/c1cccc(OCc2ccccc2Cl)c1 do in these assays?
STAT3 inh: 23.1; NF-kB neuron act: 1.14; STAT1 activator: 98.0; STAT3 activator: 83.2; STAT1 inh: -0.7; APP 5'UTR act: -0.3

Results for Cc1ccc(/C=C/C(=O)Nc2cc(C)on2)cc1 ?
STAT3 inh: 14.9; NF-kB neuron act: 2.44; STAT1 activator: 133.2*; STAT3 activator: 90.2; STAT1 inh: -36.3; APP 5'UTR act: 46.4

What do the screens show for `CC(C)Cc1ccc(C(C)C(=O)OCC(=O)c2c[nH]c3ccccc23)cc1` (stereo not given)?
STAT3 inh: -14.2; NF-kB neuron act: 0.85; STAT1 activator: 93.2; STAT3 activator: 113.0; STAT1 inh: 9.2; APP 5'UTR act: -6.8

What do the screens show for `COC(=O)c1ccc(C(=O)NC(=S)Nc2nc3c(s2)CCCC3)cc1`?
STAT3 inh: -2.0; NF-kB neuron act: 1.71; STAT1 activator: 124.4; STAT3 activator: 106.7; STAT1 inh: -27.0; APP 5'UTR act: 22.1

What do the screens show for `CCOC(=O)c1sc(NC(=O)C(C)Sc2nnc(N)s2)nc1C` (stereo not given)?
STAT3 inh: 10.5; NF-kB neuron act: 1.45; STAT1 activator: 103.6; STAT3 activator: 96.9; STAT1 inh: -5.9; APP 5'UTR act: -2.8

How did O=c1cccc2n1Cc1cc3ccccc3nc1-2 do in these assays?
STAT3 inh: 4.1; NF-kB neuron act: 3.09; STAT1 activator: 134.6*; STAT3 activator: 94.2; STAT1 inh: -38.0; APP 5'UTR act: 67.5

What do the screens show for `O=C(Nc1cccc(C(F)(F)F)c1)c1ccccc1NC(=O)C1CCCCC1`?
STAT3 inh: 2.3; NF-kB neuron act: 0.9; STAT1 activator: 95.6; STAT3 activator: 98.0; STAT1 inh: 4.9; APP 5'UTR act: 22.3

Results for Clc1c(CSc2nc3ccccc3o2)nc2sccn12 ?
STAT3 inh: 15.5; NF-kB neuron act: 8.11*; STAT1 activator: 126.9; STAT3 activator: 90.0; STAT1 inh: -29.1; APP 5'UTR act: 136.2*

Results for COc1cccc(-c2nn(-c3ccccc3)cc2CN(C)C(C)c2ccon2)c1 (stereo not given) ?
STAT3 inh: 1.1; NF-kB neuron act: 0.84; STAT1 activator: 98.4; STAT3 activator: 103.0; STAT1 inh: 0.1; APP 5'UTR act: -13.3

What do the screens show for `CCc1ccc(NC(=O)c2cc(-c3ccc(OC)cc3)on2)cc1`?
STAT3 inh: 3.9; NF-kB neuron act: 1.07; STAT1 activator: 101.2; STAT3 activator: 95.5; STAT1 inh: -1.3; APP 5'UTR act: 8.9

Results for COc1ccc2c(c1OC)C(=O)N1c3ccccc3C(=O)N(c3ccccc3)C21 (stereo not given) ?
STAT3 inh: 49.0*; NF-kB neuron act: 0.28; STAT1 activator: 51.4; STAT3 activator: 61.4; STAT1 inh: 52.8*; APP 5'UTR act: -8.2

How did COc1ccc(C2=Nc3ccccc3OC2)cc1 do in these assays?
STAT3 inh: 4.5; NF-kB neuron act: 8.37*; STAT1 activator: 123.2; STAT3 activator: 100.0; STAT1 inh: -25.1; APP 5'UTR act: 128.2

Results for Cc1cc(C)c2nc(SCC(=O)N3CC(=O)Nc4ccccc43)c(C#N)cc2c1 ?
STAT3 inh: 9.9; NF-kB neuron act: 3.46*; STAT1 activator: 104.2; STAT3 activator: 93.4; STAT1 inh: -4.6; APP 5'UTR act: -95.9

How did CC(C)(C)c1csc(NC(=O)Cc2cccs2)n1 do in these assays?
STAT3 inh: 19.2; NF-kB neuron act: 1.08; STAT1 activator: 109.4; STAT3 activator: 87.7; STAT1 inh: -13.9; APP 5'UTR act: 11.8

Results for O=C(Nc1ccc2c(c1)CCC2)C1CCCN(c2ncccn2)C1 (stereo not given) ?
STAT3 inh: -2.1; NF-kB neuron act: 2.65; STAT1 activator: 144.0*; STAT3 activator: 105.7; STAT1 inh: -47.5; APP 5'UTR act: 58.9

What do the screens show for `Cc1cccc(CSc2nc3c(cc2C#N)CCC3)c1`?
STAT3 inh: 4.3; NF-kB neuron act: 1.16; STAT1 activator: 102.5; STAT3 activator: 98.8; STAT1 inh: -2.8; APP 5'UTR act: 6.1
